Experimental data published in ChEMBL document CHEMBL4513216, “Probing the Open Global Health Chemical Diversity Library for Multistage-Active Starting Points for Next-Generation Antimalarials” (ACS Infect Dis, 2020).

Test: Toxicity liver stage against HepG2, at 10uM
Type: cell-based
Design: test concentration 10 uM, cell line HepG2-A16-CD81EGFP
Settings: human, HepG2-A16-CD81EGFP cells; read-out: INHIBITION
Outline: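 Uninfected HepG2-A16-CD81EGFP cells, 3 × 10^3 per well, 1536-well, plated on prespotted compound at 10 μM final, parasite-free screening media added to match infected plates; puromycin 10 μM positive, DMSO 0.5% negative; run in parallel with 48 h PbLuc assay at 37 °C, 5% CO2; viability by CellTiter-Glo luminescence, normalized to controls.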

**Q.** For `CC1CCC(NS(=O)(=O)CC(=O)NC2(C(N)=O)CCCC2)CC1` (stereo unspecified), which cytotoxicity at 10 µM is on record?
**A.** -4.12%

**Q.** Which cytotoxicity at 10 µM does the source give for `Nc1nc(Cn2ccnc2-c2cc(CN3CCCC3)cs2)cs1` here?
**A.** 1.4%

**Q.** For `Cc1oc(-c2ccco2)nc1CC(=O)N1CCC(C(O)C(F)(F)F)CC1` (stereo unspecified), which cytotoxicity at 10 µM is on record?
**A.** -5.25%

**Q.** With `COCC(=O)NC(C)c1cccc(Br)c1` (stereo unspecified) as the molecule, how does the cytotoxicity at 10 µM read?
**A.** -8.13%

**Q.** For `Nc1ncc(C(=O)N2CCC3(CCCO3)CC2)c(-c2ccccc2)n1`, which cytotoxicity at 10 µM is on record?
**A.** -156%

**Q.** For `CN1CC(=O)N(c2ccccc2)CC12CCN(C(=O)c1ccnnc1)C2` (stereo unspecified), which cytotoxicity at 10 µM is on record?
**A.** 3.39%

**Q.** With `Cn1nccc1C(=O)N1Cc2ccccc2OC2(CCOCC2)C1` as the molecule, how does the cytotoxicity at 10 µM read?
**A.** -24.7%

**Q.** Which cytotoxicity at 10 µM does the source give for `OC1(CN2CCCC2)CCCN(Cc2ccc(F)cc2Cl)C1` (stereo unspecified) here?
**A.** 20.9%

**Q.** For `COC1CCN(C(=O)c2ccc3ncsc3c2)CC1`, which cytotoxicity at 10 µM is on record?
**A.** -10.3%

**Q.** With `O=C(CCNc1ccc(Cl)cn1)NCc1ccncc1` as the molecule, how does the cytotoxicity at 10 µM read?
**A.** -2.31%

**Q.** Which cytotoxicity at 10 µM does the source give for `CN(CCC#N)C(=O)CN(C1CC1)C1CCc2ccccc21` (stereo unspecified) here?
**A.** -4.74%

**Q.** With `COc1cc2c(c(OC)c1OC)CCN(CCN1CCCCC1)CC2` as the molecule, how does the cytotoxicity at 10 µM read?
**A.** -15.7%

**Q.** Which cytotoxicity at 10 µM does the source give for `CNc1cc(C2CCCN(S(=O)(=O)c3cn[nH]c3)C2)ccn1` (stereo unspecified) here?
**A.** -24%

**Q.** Which cytotoxicity at 10 µM does the source give for `NC(=O)c1ccc(N2CCCCC2)c(NC(=O)c2cc(F)ccc2F)c1` here?
**A.** 7.57%

**Q.** Which cytotoxicity at 10 µM does the source give for `NC(=O)CSCC(=O)NC1(c2cccc(Cl)c2)CC1` here?
**A.** -16.4%

**Q.** With `Cc1cc(CNC2(c3ccccc3)CCCCC2)on1` as the molecule, how does the cytotoxicity at 10 µM read?
**A.** 0.643%

**Q.** With `CC(C)CCN1C(=O)c2ccc(C(=O)NCCc3c[nH]cn3)cc2C1=O` as the molecule, how does the cytotoxicity at 10 µM read?
**A.** -12.5%

**Q.** For `Cc1cc(C)n(CC(=O)N(CC2CN(C)CCO2)c2nccs2)n1` (stereo unspecified), which cytotoxicity at 10 µM is on record?
**A.** -5.85%

**Q.** With `CCn1c(Cn2cncn2)nnc1C1CCN(Cc2ccc(C)o2)CC1` as the molecule, how does the cytotoxicity at 10 µM read?
**A.** -12.9%

**Q.** For `CN(Cc1nccn1CC(F)(F)F)C(=O)c1ccc2c(c1)OCO2`, which cytotoxicity at 10 µM is on record?
**A.** 1.09%

**Q.** For `O=C(NCC(F)(F)F)NC1CCCc2c1cnn2CCO` (stereo unspecified), which cytotoxicity at 10 µM is on record?
**A.** 4.44%

**Q.** Which cytotoxicity at 10 µM does the source give for `CSc1ccsc1C(=O)NS(=O)(=O)c1ccc(F)cc1` here?
**A.** -3.91%

**Q.** With `N#Cc1cccc(CN2CC3(CCCCN3c3cccnc3)CC2=O)c1` (stereo unspecified) as the molecule, how does the cytotoxicity at 10 µM read?
**A.** -7.27%

**Q.** Which cytotoxicity at 10 µM does the source give for `COc1ccc(C(C(=O)O)N(C)CCN2CCCC2)c(C)c1` (stereo unspecified) here?
**A.** 3.41%

**Q.** With `Cc1csc(N2CCN(C(=O)NCCNc3ncccn3)CC2)n1` as the molecule, how does the cytotoxicity at 10 µM read?
**A.** -18.8%

**Q.** Which cytotoxicity at 10 µM does the source give for `O=C(O)Cc1nc2nccc(-c3ccc(F)cc3)n2n1` here?
**A.** -1.53%

**Q.** With `CCCn1ccnc1CN1CCCC(O)(CN2CCCC2)C1` (stereo unspecified) as the molecule, how does the cytotoxicity at 10 µM read?
**A.** -2.69%

**Q.** With `Cc1ccc(NS(C)(=O)=O)c(C(=O)NCCC(=O)NC(C)C)c1` as the molecule, how does the cytotoxicity at 10 µM read?
**A.** -0.141%

**Q.** Which cytotoxicity at 10 µM does the source give for `O=C(OCc1cc(=O)n2cc(Br)ccc2n1)c1ccc2c(c1)OCO2` here?
**A.** -7.37%

**Q.** With `CCc1ncc(C(=O)N2CCCC2Cn2cccn2)s1` (stereo unspecified) as the molecule, how does the cytotoxicity at 10 µM read?
**A.** -9.67%

**Q.** With `CCCS(=O)(=O)N1CCc2nc(N3CCOCC3)nc(N(C)C)c2C1` as the molecule, how does the cytotoxicity at 10 µM read?
**A.** 15.5%

**Q.** For `CCC1CCCCN1S(=O)(=O)c1c(N)noc1C` (stereo unspecified), which cytotoxicity at 10 µM is on record?
**A.** 9.5%

**Q.** With `CCOCC1CN(Cc2ccccn2)Cc2nn(CC3CC3)cc21` (stereo unspecified) as the molecule, how does the cytotoxicity at 10 µM read?
**A.** -0.966%

**Q.** Which cytotoxicity at 10 µM does the source give for `COC(=O)C(c1cc(F)ccc1F)N(C)C(=O)c1cnccn1` (stereo unspecified) here?
**A.** 6.43%

**Q.** For `Cc1nn(C)c2nc(N3CCC(C(O)c4nccn4C)CC3)sc12` (stereo unspecified), which cytotoxicity at 10 µM is on record?
**A.** 0.79%

**Q.** Which cytotoxicity at 10 µM does the source give for `COCCNC(=O)Cn1cc2c(n1)c(C)nn2C(C)C` here?
**A.** -6.24%

**Q.** With `COCCO[C@H]1CCN(C(=O)c2cccnc2)[C@H]1Cc1cnn(C)c1` as the molecule, how does the cytotoxicity at 10 µM read?
**A.** 4%

**Q.** Which cytotoxicity at 10 µM does the source give for `NC(=O)C1CCN(C(=O)CCn2ccc3ccc(Br)cc32)CC1` here?
**A.** -5.85%

**Q.** For `O=S1(=O)CCN2C(=N1)Oc1ccc(Cl)cc12`, which cytotoxicity at 10 µM is on record?
**A.** 13.7%

**Q.** For `CC(=O)N1CCS(=O)(=O)[C@@H]2CCN(CC(C)C)CC[C@@H]21`, which cytotoxicity at 10 µM is on record?
**A.** -142%

**Q.** Which cytotoxicity at 10 µM does the source give for `O=S(=O)(N1CCC(n2cccc2)CC1)N1CCCC1c1ccco1` (stereo unspecified) here?
**A.** 12.7%

**Q.** Which cytotoxicity at 10 µM does the source give for `CC(C)n1cnnc1CN(C)C1CCCNC1` (stereo unspecified) here?
**A.** 6.9%

**Q.** With `CCc1nnc2n1CCN(Cc1cc(Cl)c3c(c1)OCCCO3)C2` as the molecule, how does the cytotoxicity at 10 µM read?
**A.** -5.83%

**Q.** Which cytotoxicity at 10 µM does the source give for `CC(=O)Nc1ccc(-c2cn(CCn3c(C)cc(C)nc3=O)nn2)cc1` here?
**A.** 5.03%

**Q.** With `Cc1cc(C(C)(O)CNC(=O)OC(C)(C)C)c(C)o1` (stereo unspecified) as the molecule, how does the cytotoxicity at 10 µM read?
**A.** 10.5%

**Q.** For `Cc1ccc(NC(=O)Nc2c[nH]c(=O)[nH]c2=O)c(Cl)c1`, which cytotoxicity at 10 µM is on record?
**A.** -4.28%
